The values that follow come from ChEMBL document CHEMBL1143739, “SAR study of bicyclo[4.1.0]heptanes as melanin-concentrating hormone receptor R1 antagonists: taming hERG” (Bioorg Med Chem, 2007).

pKi: −log10 of the molar value. Calls of active or inactive are those of the source. The rule behind the calls is not given here.

As usually defined, the inhibition is the drop in the measured response relative to a control, in per cent. For orientation: pKi means the Ki on a negative log10 scale, so that one unit is a factor of ten. Low values mean a large Ki, high ones a small Ki.

The target in series [1] is T1, hERG (KCNH2) (Homo sapiens, UniProt Q12809). The series can be described thus: Inhibition of hERG expressed in CHO cells at 5 ug/mL by rubidium efflux assay. The format is toxicity, cell-based. As to conditions: CHO cells that express hERG. In short, it runs like this:
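hERG-CHO cells plated 24 h, then loaded 3 h in HEPES-buffered saline with 5.4 mM RbCl. Compound added and equilibrated 30 min at 37 °C. Cells washed three times in Rb-free saline (5.4 mM KCl), then depolarized 5 min with 45.4 mM KCl.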
Background: Block of hERG is tested as a sign of cardiac risk.

Series [2] concerns the target Melanin-concentrating hormone receptor 1 (Mus musculus) (UniProt Q8JZL2). The series can be described thus: Ex vivo displacement of [125I]S36057 binding from mouse brain MCHR1 at 30 mg/kg, po after 6 hrs. The format is functional, organism-based. Further details: dose 30 mg/kg. A general note: Displacement assays read how much labelled ligand stays bound in the presence of the test substance.

Series [3] shares this target. The series can be described thus: Ex vivo displacement of [125I]S36057 binding from mouse brain MCHR1 at 30 mg/kg, po after 24 hrs. The format is functional, organism-based. Further details: dose 30 mg/kg.
For series [4], the target named is Melanin-concentrating hormone receptor 1 (Homo sapiens, UniProt Q99705). The series can be described thus: Displacement of [125I]MCH from MCHR1 expressed in CHO cells. The format is cell-based. In short, it runs like this: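 Human MCH R1, CHO cell membranes (0.1 mg/mL) on SPA beads (1 mg/mL). Buffer: 25 mM HEPES, 10 mM MgCl2, 5 mM MnCl2, 0.1% BSA, pH 7.4. Incubation 2–4 h at room temperature, scintillation count. Ki by non-linear regression; mean ± range of two determinations, each in quadruplicate.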
Sequence of Melanin-concentrating hormone receptor 1 (Q99705 whole entry): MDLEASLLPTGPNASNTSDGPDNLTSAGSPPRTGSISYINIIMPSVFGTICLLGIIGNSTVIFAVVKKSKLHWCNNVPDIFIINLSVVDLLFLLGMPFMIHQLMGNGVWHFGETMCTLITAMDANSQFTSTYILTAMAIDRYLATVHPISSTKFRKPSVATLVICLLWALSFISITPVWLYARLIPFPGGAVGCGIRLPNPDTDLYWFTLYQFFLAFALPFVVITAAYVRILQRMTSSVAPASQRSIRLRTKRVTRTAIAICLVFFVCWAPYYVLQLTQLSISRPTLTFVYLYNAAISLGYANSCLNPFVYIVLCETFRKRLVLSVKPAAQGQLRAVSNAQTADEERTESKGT

Series [5] addresses T1, hERG (KCNH2). The series can be described thus: Inhibition of hERG expressed in CHO cells at […] by rubidium efflux assay. It is filed as toxicity, cell-based. The note with it: CHO cells that express hERG.

T1 sequence (Q12809 whole entry): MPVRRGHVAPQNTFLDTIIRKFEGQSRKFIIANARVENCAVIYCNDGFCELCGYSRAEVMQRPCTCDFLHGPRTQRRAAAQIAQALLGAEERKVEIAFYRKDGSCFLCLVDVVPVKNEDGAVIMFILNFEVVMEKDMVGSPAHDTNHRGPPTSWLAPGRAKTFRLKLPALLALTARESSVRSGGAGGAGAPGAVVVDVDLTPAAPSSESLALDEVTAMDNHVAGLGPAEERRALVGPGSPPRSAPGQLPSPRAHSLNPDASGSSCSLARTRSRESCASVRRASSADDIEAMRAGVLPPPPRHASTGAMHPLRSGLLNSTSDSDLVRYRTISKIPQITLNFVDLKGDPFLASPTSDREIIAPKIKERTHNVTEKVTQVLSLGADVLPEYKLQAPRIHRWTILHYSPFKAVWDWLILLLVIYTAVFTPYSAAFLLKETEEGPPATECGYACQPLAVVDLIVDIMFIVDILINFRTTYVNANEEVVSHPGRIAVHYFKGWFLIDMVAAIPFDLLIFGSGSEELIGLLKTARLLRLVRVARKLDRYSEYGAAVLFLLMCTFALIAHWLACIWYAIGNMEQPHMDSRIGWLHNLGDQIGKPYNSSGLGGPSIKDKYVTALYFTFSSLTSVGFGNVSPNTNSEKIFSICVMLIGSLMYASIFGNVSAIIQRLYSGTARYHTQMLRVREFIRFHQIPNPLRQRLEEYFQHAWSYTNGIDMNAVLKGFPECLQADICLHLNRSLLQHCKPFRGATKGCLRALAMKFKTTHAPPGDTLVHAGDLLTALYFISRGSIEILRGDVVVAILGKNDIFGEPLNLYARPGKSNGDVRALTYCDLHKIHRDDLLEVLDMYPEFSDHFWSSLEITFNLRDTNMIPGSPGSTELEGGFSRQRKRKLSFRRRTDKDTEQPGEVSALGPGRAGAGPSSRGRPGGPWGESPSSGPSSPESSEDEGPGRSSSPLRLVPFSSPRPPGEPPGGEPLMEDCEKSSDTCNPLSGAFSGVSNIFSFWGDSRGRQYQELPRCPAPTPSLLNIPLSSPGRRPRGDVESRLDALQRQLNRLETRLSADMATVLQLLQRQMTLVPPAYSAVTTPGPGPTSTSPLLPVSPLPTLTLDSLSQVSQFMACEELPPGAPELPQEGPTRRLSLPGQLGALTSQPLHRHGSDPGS
Sequence of Melanin-concentrating hormone receptor 1 (Mus musculus) (Q8JZL2 whole entry): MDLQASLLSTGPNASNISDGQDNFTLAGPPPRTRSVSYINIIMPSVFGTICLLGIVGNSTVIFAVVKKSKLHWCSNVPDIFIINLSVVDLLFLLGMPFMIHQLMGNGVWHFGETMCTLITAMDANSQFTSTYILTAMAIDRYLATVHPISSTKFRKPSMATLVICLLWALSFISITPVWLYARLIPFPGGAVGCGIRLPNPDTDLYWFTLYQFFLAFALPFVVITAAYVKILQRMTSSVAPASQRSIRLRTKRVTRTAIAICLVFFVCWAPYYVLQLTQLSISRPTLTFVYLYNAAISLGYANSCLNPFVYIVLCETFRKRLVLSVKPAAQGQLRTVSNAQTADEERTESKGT

Regarding `N#Cc1cccc([C@]23CC[C@@H](N(CCN4CCC[C@H]4CO)C(=O)Nc4ccc(F)c(Cl)c4)CC2C3)c1` (stereo not given in full), the inhibition at 5 ug/mL against hERG (KCNH2) [1] is 75%. Moreover, the Activity in series [2] was 78%. Moreover, the outcome in series [3] was inactive.

The molecule `CC1CC[C@@H](CO)N1CCN(C(=O)Nc1cc(Cl)nc(Cl)c1)[C@@H]1CC[C@]2(c3cccc(C#N)c3)CC2C1` (stereo not given in full) gave a pKi in series [4] of 8.92. For the same molecule, the inhibition at 5 ug/mL on hERG (KCNH2) [1] was found to be 60%. Also, the Activity is 82% in series [2] and 41% in series [3].

With `CO/N=C/c1cccc([C@]23CC[C@@H](N(CCN(C(C)C)C(C)C)C(=O)Nc4ccc(F)c(Cl)c4)CC2C3)c1` (stereo not given in full), the pKi in series [4] was 8.39. Also, on hERG (KCNH2) [1], the inhibition at 5 ug/mL worked out at 76%. In addition, the Activity in series [2] was 62%. In addition, the result in series [3] was inactive.

For the molecule `CC(C)N(CCN(C(=O)Nc1ccc(F)c(Cl)c1)[C@@H]1CC[C@]2(c3cccc(C#N)c3)CC2C1)[C@@H](C)CO` (stereo not given in full), the negative-log Ki (pKi) in series [4] is 8.28. The inhibition at 5 ug/mL against hERG (KCNH2) [1] worked out at 82%. Further, the values for the Activity in series [2] and in series [3] were 75% and 35%, respectively.

Take `CC(C)N(CCF)CCN(C(=O)Nc1cc(Cl)nc(Cl)c1)[C@@H]1CC[C@]2(c3cccc(C#N)c3)CC2C1` (stereo not given in full): the pKi in series [4] was 8.00. Besides, the inhibition at 5 ug/mL against hERG (KCNH2) [1] turned out to be 50%. Besides, the results for the Activity in series [2] and in series [3] were 99% and 97%, respectively.

In the case of `CC(=O)c1ccc(C2=CCC(N(CCN3CCCC3)C(=O)Nc3ccc(F)c(Cl)c3)CC2)s1` (stereo not given), the pKi in series [4] is 7.51. Further, the inhibition at 5 ug/mL against hERG (KCNH2) [1] is 43%. Besides, the results for the Activity in series [2] and in series [3] were 59% and 3%, respectively.

On to `N#Cc1cccc([C@]23CC[C@@H](N(CCNCCF)C(=O)Nc4cc(Cl)nc(Cl)c4)CC2C3)c1` (stereo not given in full), for which the pKi in series [4] is 8.36. In addition, the inhibition at 5 ug/mL against hERG (KCNH2) [1] was 84%. In addition, the Activity was found to be 89% in series [2] and 32% in series [3].

Take `CC(C)N(CCF)CCN(C(=O)Nc1ccc(F)c(Cl)c1)[C@@H]1CC[C@]2(c3cccc(C#N)c3)CC2C1` (stereo not given in full): the negative logarithm of the Ki (pKi) in series [4] is 7.92. The inhibition at 5 ug/mL against hERG (KCNH2) [1] was determined as 50%. Besides, the figures for the Activity in series [2] and in series [3] were 81% and 66%, respectively.

The molecule `CS(=O)(=O)N1CCC(CN(C(=O)Nc2cc(Cl)nc(Cl)c2)[C@@H]2CC[C@]3(c4cccc(CN)c4)CC3C2)CC1` (stereo not given in full) had a negative-log Ki (pKi) in series [4] of 8.62. Besides, the inhibition at 5 ug/mL against hERG (KCNH2) [1] amounted to 3%. Moreover, in series [2], the Activity came out at 0%. Besides, the inhibition at […] against hERG (KCNH2) [5] is -1%.

For `CN(C)Cc1cccc([C@]23CC[C@@H](N(CC4CCN(S(C)(=O)=O)CC4)C(=O)Nc4ccc(F)c(Cl)c4)CC2C3)c1` (stereo not given in full), in series [4], the pKi was 7.82. The inhibition at 5 ug/mL against hERG (KCNH2) [1] was 8%. The same molecule came in with an Activity in series [2] of 26%. Besides, on hERG (KCNH2) [5], the inhibition at […] turned out to be 7%.

In the case of `CN(C)Cc1cccc([C@]23CC[C@@H](N(CC4CCN(S(C)(=O)=O)CC4)C(=O)Nc4cc(Cl)nc(Cl)c4)CC2C3)c1` (stereo not given in full), the pKi in series [4] was 8.48. In addition, at hERG (KCNH2) [1], the inhibition at 5 ug/mL was determined as 7%. In series [2], this molecule gave an Activity of 0%. Besides, the inhibition at […] at hERG (KCNH2) [5] came to 8%.

In series [4], `CS(=O)(=O)N1CCC(CN(C(=O)Nc2ccc(F)c(F)c2)[C@@H]2CC[C@]3(c4cccc(C#N)c4)CC3C2)CC1` (stereo not given in full) had a pKi of 8.27. The inhibition at 5 ug/mL at hERG (KCNH2) [1] was found to be 34%. Moreover, the inhibition at […] at hERG (KCNH2) [5] was 15%.

As to `CS(=O)(=O)N1CCC[C@H]1CN(C(=O)Nc1ccc(F)c(Cl)c1)[C@@H]1CC[C@]2(c3cccc(C#N)c3)CC2C1` (stereo not given in full), the pKi in series [4] is 6.25. Besides, at hERG (KCNH2) [1], the inhibition at 5 ug/mL is 13%. Moreover, at hERG (KCNH2) [5], the inhibition at […] amounted to 32%.

For `N#Cc1cccc([C@]23CC[C@@H](N(CCN4CC[C@@H](O)C4)C(=O)Nc4ccc(F)c(Cl)c4)CC2C3)c1` (stereo not given in full), the inhibition at 5 ug/mL against hERG (KCNH2) [1] was 80%. The same molecule yielded an Activity in series [2] of 49%. For the same molecule, in series [3], the result was inactive.

With `CC(C)N(CCN(C(=O)Nc1cc(Cl)nc(Cl)c1)[C@@H]1CC[C@]2(c3cccc(C#N)c3)CC2C1)C(C)C` (stereo in doubt; 13), the values for the Activity in series [2] and in series [3] were 99% and 58%, respectively.

Take `O=C(Nc1ccc(F)c(Cl)c1)N(CCN1CCCC1)C1CC=C(c2cccnc2)CC1` (stereo not given): the pKi in series [4] was 7.52. This molecule also showed an Activity in series [2] of 16%.

`CS(=O)(=O)N1CCC(CN(C(=O)Nc2cccc(F)c2)[C@@H]2CC[C@]3(c4cccc(C#N)c4)CC3C2)CC1` (stereo not given in full) had a pKi in series [4] of 8.01. On hERG (KCNH2) [1], the inhibition at 5 ug/mL amounted to 47%. The inhibition at […] against hERG (KCNH2) [5] came to 25%.

The molecule `NCc1ncc(C2=CCC(N(CCN3CCCC3)C(=O)Nc3ccc(F)c(Cl)c3)CC2)s1` (stereo not given) had a pKi in series [4] of 7.89. Further, the inhibition at 5 ug/mL against hERG (KCNH2) [1] turned out to be 10%. Besides, the figures for the Activity in series [2] and in series [3] were 88% and 75%, respectively.

For `NCc1cnc(C2=CCC(N(CCN3CCCC3)C(=O)Nc3ccc(F)c(Cl)c3)CC2)s1` (stereo not given), the pKi in series [4] is 7.77. In addition, at hERG (KCNH2) [1], the inhibition at 5 ug/mL turned out to be 14%. Also, the Activity in series [2] worked out at 37%.

On to `CC(=O)NCc1cccc([C@]23CC[C@@H](N(CCN(C(C)C)C(C)C)C(=O)Nc4ccc(F)c(Cl)c4)CC2C3)c1` (stereo not given in full), for which the pKi in series [4] is 7.51. For the same molecule, at hERG (KCNH2) [1], the inhibition at 5 ug/mL stood at 78%. In addition, the inhibition at […] against hERG (KCNH2) [5] came out at 62%.

In turn, `CC1CC[C@@H](CO)N1CCN(C(=O)Nc1ccc(F)c(Cl)c1)[C@@H]1CC[C@]2(c3cccc(C#N)c3)CC2C1` (stereo not given in full) gave a pKi in series [4] of 7.96. Besides, the inhibition at 5 ug/mL at hERG (KCNH2) [1] turned out to be 78%. The Activity in series [2] came out at 31%; in series [3], 2%.

`CS(=O)(=O)N1CCC(CN(C(=O)Nc2ccc(F)c(Cl)c2)[C@@H]2CC[C@]3(c4cccc(C#N)c4)CC3C2)CC1` (stereo not given in full) gave a pKi in series [4] of 8.14. The inhibition at 5 ug/mL on hERG (KCNH2) [1] amounted to 24%. Further, the inhibition at […] on hERG (KCNH2) [5] is 6%.

As for `CS(=O)(=O)N1CCCC(CN(C(=O)Nc2ccc(F)c(Cl)c2)[C@@H]2CC[C@]3(c4cccc(C#N)c4)CC3C2)C1` (stereo not given in full), the negative-log Ki (pKi) in series [4] was 6.68. In addition, at hERG (KCNH2) [1], the inhibition at 5 ug/mL was 9%. The inhibition at […] at hERG (KCNH2) [5] was determined as 3%.

In series [4], `CS(=O)(=O)N1CCCCC1CN(C(=O)Nc1ccc(F)c(Cl)c1)[C@@H]1CC[C@]2(c3cccc(C#N)c3)CC2C1` (stereo not given in full) had a pKi of 6.53. Besides, the inhibition at 5 ug/mL at hERG (KCNH2) [1] turned out to be 3%. On hERG (KCNH2) [5], the inhibition at […] is 31%.

Regarding `NCc1ccc(C2=CCC(N(CCN3CCCC3)C(=O)Nc3ccc(F)c(Cl)c3)CC2)s1` (stereo not given), the pKi in series [4] is 8.09. Further, the inhibition at 5 ug/mL against hERG (KCNH2) [1] stood at 26%. For the same molecule, the Activity in series [2] came to 77%; in series [3], 57%.

Take `CS(=O)(=O)N1CCC(CN(C(=O)Nc2cc(Cl)nc(Cl)c2)[C@@H]2CC[C@]3(c4cccc(CN5CC[C@H](O)C5)c4)CC3C2)CC1` (stereo not given in full): the pKi in series [4] was 8.05. The inhibition at 5 ug/mL against hERG (KCNH2) [1] was 0%. In series [2], this molecule yielded an Activity of 1%. The inhibition at […] on hERG (KCNH2) [5] is -7%.

In the case of `CS(=O)(=O)N1CCC(CN(C(=O)Nc2ccc(F)c(C(F)(F)F)c2)[C@@H]2CC[C@]3(c4cccc(C#N)c4)CC3C2)CC1` (stereo not given in full), in series [4], the pKi is 7.59. Further, the inhibition at 5 ug/mL on hERG (KCNH2) [1] was -1%. For the same molecule, the inhibition at […] against hERG (KCNH2) [5] is -1%.

`CC(=O)N1CCC(CN(C(=O)Nc2ccc(F)c(Cl)c2)[C@@H]2CC[C@]3(c4cccc(C#N)c4)CC3C2)CC1` (stereo not given in full) had a pKi in series [4] of 6.51. Further, the inhibition at 5 ug/mL against hERG (KCNH2) [1] came out at 37%. Besides, at hERG (KCNH2) [5], the inhibition at […] worked out at 32%.

In series [4], `CS(=O)(=O)N1CCC(CN(C(=O)Nc2ccc(F)c(Cl)c2)[C@@H]2CC[C@]3(c4cccc(CN)c4)CC3C2)CC1` (stereo not given in full) showed a pKi of 8.00. Also, on hERG (KCNH2) [1], the inhibition at 5 ug/mL came out at 14%. Besides, the Activity in series [2] was found to be 0%. Further, at hERG (KCNH2) [5], the inhibition at […] stood at 8%.
